An excerpt weighted towards active compounds, which were near 1.5% of everything screened.
CXCR6 block: CXCR6 (human) receptor inhibition; inhibition, % at 20 µM; CHO-K1 PathHunter CXCR6 beta-arrestin, luminescence; O00574; hit rate 0.36% among 360,000; in the data active means inhibition above about 34%, passing the limit was not always enough;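 further: antagonist mode with CXCL16 agonist at 10 nM final; 0% = 10 nM CXCL16 with DMSO and 100% = unstimulated wells without agonist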
Target sequence (O00574 whole entry, looked up): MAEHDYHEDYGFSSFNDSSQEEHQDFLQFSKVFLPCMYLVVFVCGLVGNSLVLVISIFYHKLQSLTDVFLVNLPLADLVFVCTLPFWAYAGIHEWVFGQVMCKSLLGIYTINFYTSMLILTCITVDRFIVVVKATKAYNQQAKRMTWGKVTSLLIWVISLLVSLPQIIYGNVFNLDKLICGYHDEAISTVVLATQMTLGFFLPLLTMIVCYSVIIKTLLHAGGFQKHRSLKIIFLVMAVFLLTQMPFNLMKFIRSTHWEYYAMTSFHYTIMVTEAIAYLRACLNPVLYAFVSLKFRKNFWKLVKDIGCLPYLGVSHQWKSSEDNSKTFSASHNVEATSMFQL
EBI2 antag: EBI2 (human) antagonism; P32249; EBI2 beta-arrestin recruitment, luminescence, 7a,25-OHC stimulated; inhibition, % at 5 µM; hit rate 0.81% among 360,000; AID 651636; in the data active means inhibition above about 38%;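 further: enzyme fragment complementation signal reports receptor beta-arrestin coupling in cells; 0% = agonist plus DMSO wells and 100% = wells without agonist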
Target sequence (P32249 whole entry, looked up, the tested form may be a part): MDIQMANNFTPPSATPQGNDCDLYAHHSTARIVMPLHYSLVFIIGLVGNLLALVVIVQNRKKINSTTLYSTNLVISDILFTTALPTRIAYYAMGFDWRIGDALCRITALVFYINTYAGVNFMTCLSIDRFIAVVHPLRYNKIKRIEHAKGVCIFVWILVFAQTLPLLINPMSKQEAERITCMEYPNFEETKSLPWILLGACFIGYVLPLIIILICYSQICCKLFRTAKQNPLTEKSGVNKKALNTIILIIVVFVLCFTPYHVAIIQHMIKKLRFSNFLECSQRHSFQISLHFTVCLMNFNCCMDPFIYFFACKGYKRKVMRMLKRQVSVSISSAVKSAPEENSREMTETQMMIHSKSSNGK
CCR6 antagonist: blocks CCL20-driven beta-arrestin recruitment at human CCR6. P51684. hit rate 0.49% among 340,000. inhibition, % at 20 µM. CHO-K1 CCR6 PathHunter beta-arrestin, luminescence, CCL20-stimulated;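 active means compounds whose inhibition of the agonist-driven luminescence signal at 20 µM reaches about 50%, limit read from the data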;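 further: cells stimulated with CCL20 at 14 nM final; plate controls were DMSO with CCL20 for no effect and DMSO without agonist for full effect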
APJ agonist: APJ receptor agonism | CHO-K1 APJ PathHunter beta-arrestin, luminescence; 0% DMSO wells, 100% apelin | AID 2520 | activation, % at 20 µM | hit rate 0.11% among 330,000 | P35414;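 active means activation more than six SD over the plate average, tested at 20 µM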;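 further: 0% = DMSO alone and 100% = apelin-13 at 10 nM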
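Assay system: engineered CHO-K1 APJ arrestin reporter cells; Amount: 1000 CHO-K1 reporter cells seeded per well; Dosing: one dose, 20 µM compound, 1% DMSO; Times: compound stimulation 90 min at 25 °C, detection 60 min; Measured by: luminescent beta-gal fragment complementation, chemiluminescent substrate; Read-out: APJ–arrestin association signal; Controls: DMSO vs Apelin-13 10 nM.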
APJ antagonist: APJ receptor antagonism; P35414; CHO-K1 APJ beta-arrestin complementation, luminescence; inhibition, % at 20 µM; hit rate 0.32% among 330,000;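 active means inhibition above about 40% at 20 µM, limit read from the data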;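 further: cells challenged with 10 nM apelin-13 agonist together with compound; plate controls were apelin-13 plus DMSO wells for no effect and DMSO wells lacking apelin-13 for full effect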
APJ ag confirm: confirmation of human APJ apelin receptor agonists | shares compounds with APJ agonist | CHO-K1 APJ PathHunter beta-arrestin, luminescence | activation, % at 20 µM | hit rate 10% among 310;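 active means activation above 40%, taking the highest of four retests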;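 further: plate controls were DMSO wells for no effect and apelin-13 at 10 nM for full effect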
* hit, by the source's call; x = no result shown.

SMILES | CXCR6 block | EBI2 antag | CCR6 antagonist | APJ agonist | APJ antagonist | APJ ag confirm
COc1ccc(OC)c(NC(=O)Nc2nc(CN(C)C)cs2)c1 | -8 | -8 | x | x | x | x
CCOc1ccc(S(=O)(=O)N2CCN(S(=O)(=O)c3ccc(C(C)=O)cc3)CC2)cc1 | -3 | 8 | 10 | -2 | 8 | x
COc1ccc(-c2nc(-c3ccc(NC(=O)c4ccc(Br)o4)cc3)no2)cc1OC | -4 | -29 | 3 | 47* | -13 | 11
NC(Cc1ccc(C(F)(F)F)cc1)c1csc(NC(=O)NCCc2ccccc2)n1 (stereo not given) | -22 | -3 | x | x | x | x
COC(=O)C1=C(CN2CCc3ccccc32)NC(=O)NC1c1cc(C)ccc1C (stereo not given) | 9 | -20 | -7 | 39* | -17 | 11
Nc1nn(-c2ccccc2)c(N)c1N=Nc1ccccc1 | -2 | 7 | -3 | 5 | -17 | x
COc1ccc(CSC(=S)NNc2ccccc2)cc1 | -8 | -16 | x | x | x | x
CCOC(=O)C1=C(Cn2cnc3ccccc32)NC(=O)NC1c1cc(C)ccc1C (stereo not given) | 9 | -42 | 13 | 62* | 31 | 59*
Cc1[nH]c2ccccc2c1C(=O)COC(=O)C1CC(O)CN1S(=O)(=O)c1ccc(Cl)cc1 (stereo not given) | -6 | -16 | -14 | 28* | -16 | 4
COc1ccccc1CN(CC(=O)NCc1ccco1)C(=O)CNS(=O)(=O)c1ccc(C)cc1 | -4 | -5 | 11 | 0 | 7 | x
Cc1ccc(S(=O)(=O)N2C(=O)CCC2C(=O)O/N=C(\N)c2ccc([N+](=O)[O-])cc2)cc1 (stereo not given) | -17 | -18 | -26 | 36* | -134 | 20
CCCS(=O)(=O)NC(=O)C1(C)CCN(C(=O)c2ccc3c(c2)OCO3)C1 (stereo not given) | 3 | 3 | x | x | x | x
Cc1ccc(N(C)C(=O)N2CCN(S(=O)(=O)c3ccc(C)cc3)CC2)cc1 | -1 | 33 | 3 | 1 | 8 | x
Cc1ccc(Cc2cnc(NC(=O)/C(C#N)=C/c3ccc(-c4ccc([N+](=O)[O-])cc4)o3)s2)cc1 | 39 | 14 | 59* | -11 | 38 | x
COc1ccc(C(=O)O/N=C(\N)Cc2ccc(Cl)cc2)cc1OC | -2 | 14 | -7 | 12* | -57 | 24
O=C(Nc1ccccc1)OC[C@@H]1C=CS(=O)(=O)N1Cc1ccc(Br)cc1 | 3 | 1 | x | x | x | x
CC(C)(C)C1=CC(=Nc2ccccc2N)C=C(C(C)(C)C)C1=O | 29 | 10 | 67* | 0 | -21 | x
CCOc1cc2[nH]c(=S)n(CCCC(=O)NCc3ccccn3)c(=O)c2cc1OCC | -2 | 1 | 13 | 118* | 8 | 29
CS(=O)(=O)N(CC(=O)NC1CCCCC1)Cc1ccc(F)cc1 | -4 | 1 | 5 | -3 | -11 | x
COc1ccc(/C(N)=N/OC(=O)c2ccc([N+](=O)[O-])c(C)c2)cc1OC | -13 | 1 | -13 | 11* | -14 | 10
CC1(C)CC(Cc2ccc(Cl)nc2)N(C(=O)OC(C)(C)C)C1 (stereo not given) | 6 | 3 | x | x | x | x
O=C(CNc1ccccc1)c1ccc([N+](=O)[O-])cc1 | -7 | -3 | 20 | 6 | -7 | x
Cc1c2ccccc2c(C)c2c1ccc1ccccc12 | -19 | 12 | -16 | 41* | -27 | 20
C=CCNC(=O)/C(C#N)=C\c1cc(Cl)c(O)c(OCC)c1 | 12 | -14 | 20 | x | x | x
O=[N+]([O-])c1ccc(/C=N/n2c(COc3ccccc3)n[nH]c2=S)cc1 | 2 | 8 | 17 | 14* | -19 | 8
SMILES | CXCR6 block | EBI2 antag | CCR6 antagonist | APJ agonist | APJ antagonist | APJ ag confirm
CCCCN(C)CCn1c(=S)[nH]c2cc(OCC)c(OCC)cc2c1=O | -4 | 3 | 11 | 54* | -25 | 23
Oc1ccc(/C=N/NC(=S)NC2CC3CCC2C3)cc1 (stereo not given) | 9 | 49* | 3 | 3 | -1 | x
Cc1ccccc1Nc1nnc(SCC2CCCCO2)s1 (stereo not given) | -3 | -3 | 7 | -1 | -3 | x
COc1ccc(/C=N/Nc2cc(C)nc3ccc(OC)cc23)c(OC)c1 | 23 | -12 | 10 | 61* | -14 | 64*
CC(=O)Nc1ccc(Nc2ccc3nonc3c2[N+](=O)[O-])cc1 | -6 | -10 | -6 | 1 | -13 | x
Cc1ccc(-n2nnnc2C(Cl)(Cl)c2nnnn2-c2ccc(C)cc2)cc1 | 9 | 9 | 52* | 34* | -28 | 41*
O=[N+]([O-])c1ccc2nc(-c3ccc(Cl)cc3)[nH]c2c1 | -6 | 11 | -24 | 14* | -15 | 31
COc1cccc(NC(=O)N(C)C[C@@H]2Oc3cc(Br)ccc3S(=O)(=O)N([C@@H](C)CO)C[C@H]2C)c1 | 6 | -5 | x | x | x | x
O=C(NCCc1cn2ccccc2n1)c1cc(COc2ccc3ncccc3c2)on1 | -3 | 6 | -21 | 31* | -13 | 4
COc1ccc(C2=CC(=O)C[C@H](c3ccc(OC)c(OC)c3)C2)cc1 | 0 | 33 | 12 | -2 | 15 | x
COc1ccc(-n2c(Cc3cccn3C)nnc2SCC(=O)Nc2ccccc2)cc1 | -3 | 29 | 2 | -2 | 1 | x
O=C(c1ccc(S(=O)(=O)Cc2cc(F)ccc2F)c([N+](=O)[O-])c1)N1CCOCC1 | -12 | -3 | x | x | x | x
O=C(c1cccs1)N(Cc1nc2sc3c(c2c(=O)[nH]1)CCCC3)C1CCCC1 | 1 | 1 | -13 | 1 | 7 | x
CCCCNC(=O)c1ccc2nc(CC)c(N(C)Cc3ccc(OC)cc3)n2c1 | 0 | 10 | x | x | x | x
O=C(NC1CCCC1)c1cc(COc2ccc3ncccc3c2)on1 | -13 | -6 | 6 | 0 | -4 | x
COc1ccc(C/C(N)=N/OC(=O)c2cccc([N+](=O)[O-])c2)cc1 | -19 | -14 | -3 | 18* | -56 | 19
Cc1ccccc1-c1cc2nc(NCc3ccc(N(C)C)cc3)n(C)c(=O)c2s1 | 5 | 17 | x | x | x | x
C[C@H]1CN([C@@H](C)CO)C(=O)CCCn2cc(nn2)CO[C@@H]1CN(C)C(=O)Nc1ccccc1F | -3 | 4 | x | x | x | x
Cc1cccc(C(=O)O/N=C(\N)Cc2cccc3ccccc23)c1 | -17 | -12 | -24 | 42* | -143 | 33
N/C(=N\OC(=O)c1cc(-c2ccccc2)nc2ccccc12)c1ccc(Cl)cc1 | -12 | -6 | -16 | 16* | -16 | 20
COc1cc2ccccc2cc1C(=O)Nc1ccc(C)cc1 | 5 | 31 | -15 | -1 | 4 | x
COc1cc(OC)cc(-c2n[nH]c(=S)n2-c2cc(OC)ccc2OC)c1 | 3 | -10 | 20 | 36* | -3 | 40*

Compound activity deposited in PubChem BioAssay by Sanford-Burnham Center for Chemical Genomics.
